Data from article PMC3988263 (European journal of pharmacology, 2011).

Tests used:
[1] = test system: harmaline-induced tremor in ICR mice; assay: Tremor measurement in the harmaline model; format: in vivo, mouse; conditions: harmaline 20 mg/kg
In short: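 Male ICR mice (20–24 g) sat on a motion-sensing platform; 20 min baseline, then harmaline 20 mg/kg, then test compound or saline vehicle 15 min later (time 0); 100 min recording; 5–6 mice/group. Read-out was 10–16 Hz motion power as % of 0–33 Hz power over 20–60 and 60–100 min. Reduction = 100×(1−[(DT−DB)/(mean VT−mean VB)]) versus vehicle group; repeated-measures ANOVA.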

[2] = test system: mice (sedation or ataxia); assay: Gross observation in open fields; format: in vivo, mouse; conditions: doses below 200 mg/kg
[3] = test system: mouse liver microsomes (cytochrome P450, harmaline O-demethylation); assay: Harmaline O-demethylation to harmalol in mouse liver microsomes; format: in vitro ADME
[4] = test system: mice (retention time on inverted wire grid); assay: Inverted grid test of behavioral toxicity; format: in vivo, mouse
human CYP2D6 = conditions: ref Bui et al., 2008; cited from earlier work
[5] = test system: mice (sedation/motor function); assay: Horizontal wire test of behavioral toxicity; format: in vivo, mouse
[6] = test system: GABAA receptor α1-null mice (tremor); assay: Tremor measurement in the GABAA receptor α1-null model; format: in vivo, mouse; conditions: for tremor reduction compared to baseline: 20 mg/kg i.p., 30 min after drug, tail suspension
[7] = test system: CYP3A (mouse liver microsomes)
[8] = test system: high voltage calcium channels; conditions: at 100 µM; ref Huang et al., 2004; Li et al., 2005; cited from earlier work
pentylenetetrazol model = conditions: ref Handforth et al., 2010; cited from earlier work
human recombinant CYP3A4 = conditions: ref Bui et al., 2008; cited from earlier work
[9] = ref Ertel and Clozel, 1997; cited from earlier work
[10] = test system: cytochrome P450 (harmaline O-demethylation to harmalol); assay: Harmaline O-demethylation to harmalol in mouse liver microsomes; format: in vitro ADME; conditions: mouse, mouse liver microsomes, pH 7.5, probe harmaline (10 µM)
blood pressure = conditions: ref Dogrul et al., 2003; cited from earlier work
[11] = 12.5 mg/kg i.p., 20–60 min post-drug
[12] = 12.5 mg/kg i.p., 60–100 min post-drug

In the case of CC(C)[C@H]1c2ccc(F)cc2CC[C@@]1(CCN(C)CCCc1nc2ccccc2[nH]1)OC(=O)C1CC1.Cl.Cl [NNC 55-0396, (1S,2S)-2-(2-(N-[(3-benzimidazol-2-yl)propyl]-N-methylamino)ethyl)-6-fluoro-1,2,3,4-tetrahydro-1-isopropyl-2-naphtyl cyclopropanecarboxylate dihydrochloride], the “tremor generation reduced compared to the vehicle group” value (shortened to “tremor generation reduced”) [1, 11] is reported as 48.5 ± 12.4%, the “tremor generation reduced” value [1, 12] is reported as 48.9 ± 13.6% and the “tremor generation reduced” value ([1]; 20 mg/kg i.p., 20–60 min post-drug) is reported as 73.6 ± 20.1%. For the same compound, the “tremor generation reduced” value ([1]; 20 mg/kg i.p., 60–100 min post-drug) was 85.1 ± 29.1%, the “gross observations in open fields: sedation or ataxia” value [2] was “did not reveal sedation or ataxia” and the Ki [3] was 0.95 µM. For the same compound, the “Ki for harmaline O-demethylation relative to mibefradil” value [3] was “approximately three-fold higher”, the “O-demethylation of harmaline, percentage of normal (mean ± S.D.)” value ([3]; drug 100 nM, 10 µM harmaline, mouse liver microsomes) was 103.7 ± 12.8% and the “O-demethylation of harmaline, percent of normal (mean ± S.D.)” value ([3]; drug 10 µM, 10 µM harmaline, mouse liver microsomes) was 46.6 ± 5.3%. For the same compound, the “appearance (sedation) of drug/harmaline mice” value ([4]; drug 20 mg/kg i.p. then harmaline 20 mg/kg s.c.) was “did not appear sedated”, the “retention on the inverted grid compared with vehicle/harmaline mice” value ([4]; mouse, in vivo) was “better than vehicle/harmaline mice” and the “Ki for human CYP2D6 relative to mibefradil” value (human CYP2D6) was “one-fourth that of mibefradil”. For the same compound, the “dose at which 3/6 failed the horizontal wire test” value ([5]; mouse, in vivo, ip) was 300 mg/kg, the “maximal dose at which 6/6 mice passed the horizontal wire test” value ([5]; mouse, in vivo, ip) was 200 mg/kg and the “tremor reduction compared to baseline” value [6] was 49.2%. For the same compound, the “effect on the tremor motion power peak” value ([6]; 40 mg/kg i.p., individual α1-null mouse, retest 30 min later) was “suppressed the tremor motion power peak”, the Ki [7] was 0.71 µM and the “Ki for testosterone 6-β-hydroxylation relative to mibefradil” value [7] was “over five-fold higher”. For the same compound, the “effect against high voltage calcium channels” value [8] was “no effect”, the anti-seizure efficacy (pentylenetetrazol model) was “anti-seizure efficacy” and the “fold higher Ki than mibefradil” value (human recombinant CYP3A4) was 9 fold.
For COc1ccc2c3c([nH]c2c1)C(C)=NCC3 [harmaline], the “retention time on the wire grid compared with vehicle/vehicle controls” value ([4]; vehicle-pre-treated mice, harmaline 20 mg/kg s.c., test 30 min later) was “reduced retention times on the wire grid”.
In the case of COCC(=O)O[C@]1(CCN(C)CCCc2nc3ccccc3[nH]2)CCc2cc(F)ccc2[C@@H]1C(C)C [mibefradil], the “tremor generation reduced” value [1, 11] is listed as 23.1 ± 3.9%, the “tremor generation reduced” value [1, 12] is listed as 20.8 ± 11.5% and the “crossing of the blood–brain-barrier” value [9] is listed as “does not cross the blood–brain-barrier”. The “Ki for harmaline O-demethylation relative to NNC 55-0396” value ([3]; mouse liver microsomes) was “less than a third that of NNC 55-0396”, the Ki at 20 min [10] was 0.29 µM and the “appearance (sedation) of drug/harmaline mice” value ([4]; mouse, in vivo) was “appeared sedated”. The “retention on the inverted grid compared with vehicle/harmaline mice” value ([4]; mouse, in vivo) was “worse retention”, the “maximal dose at which 6/6 mice passed the horizontal wire test” value ([5]; i.p., tested at 10-min intervals for 1.5 h) was 20 mg/kg and the “dose at which 3/6 failed the horizontal wire test” value ([5]; mouse, in vivo, ip, 1.5 h) was 30 mg/kg. For the same compound, the “tremor reduction compared to baseline” value [6] was “no effect on tremor” and the “dose reported to produce severe hypotension” value (blood pressure) was 30 mg/kg.
